These results are taken from ChEMBL document CHEMBL3877328, “Identification of allosteric binding sites for PI3Kα oncogenic mutant specific inhibitor design” (Bioorg Med Chem, 2017).

Assay [1] concerns the target PI3-kinase p110-alpha/p85-alpha (Homo sapiens) (UniProt P27986+P42336). The experiment in a line: Inhibition of wild type PI3K p110alpha/p85alpha niSH2 (unknown origin) expressed in baculovirus infected sf9 cells assessed as reduction in PIP3 formation at 100 uM using PIP2 as substrate after 45 mins by fluorescence polarization assay relative to control. In short, it runs like this: (§1)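 Wild-type PI3Kα, either full-length or the p110α/niSH2 construct used for crystallography. Protein was co-expressed in Sf9 cells from p110α and p85α (or niSH2) viruses at MOI ratio 3:2, with J-32 in the medium, and harvested at 48 h. Fragments were added from 10% (v/v) DMSO dilutions and screened at 100 μM. Reactions held 10 μM PIP2 and 25 μM ATP, 45 min at room temperature. PIP3 formation was read by fluorescence polarization.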
(Polarisation of emitted light reports the rotation of a fluorescent probe.)

Assay [2] has as its target T1, Phosphatidylinositol 4,5-bisphosphate 3-kinase catalytic subunit alpha isoform (Homo sapiens, UniProt P42336). Nature of the assay: Inhibition of full length PI3Kalpha (unknown origin) assessed as reduction in PIP3 formation at 100 uM using PIP2 as substrate after 45 mins by fluorescence polarization assay relative to control. In outline:
as §1

The target in assay [3] is T1, Phosphatidylinositol 4,5-bisphosphate 3-kinase catalytic subunit alpha isoform. The experiment in a line: Inhibition of full length PI3Kalpha (unknown origin) assessed as reduction in PIP3 formation using PIP2 as substrate after 45 mins by fluorescence polarization assay. In outline: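 Wild-type full-length p110α/p85α PI3Kα, baculovirus-expressed in Sf9 cells, purified. Fluorescence polarization kit detecting PIP3 formation. Reaction with 10 μM PIP2 and 25 μM ATP, 45 min at room temperature. Fragments diluted in 10% (v/v) DMSO. Single-point screen at 100 μM; IC50 from dose-response curves over increasing fragment concentrations.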

A value given as a limit tells only on which side of the number the result lay.

T1 sequence (P42336 whole entry, canonical isoform): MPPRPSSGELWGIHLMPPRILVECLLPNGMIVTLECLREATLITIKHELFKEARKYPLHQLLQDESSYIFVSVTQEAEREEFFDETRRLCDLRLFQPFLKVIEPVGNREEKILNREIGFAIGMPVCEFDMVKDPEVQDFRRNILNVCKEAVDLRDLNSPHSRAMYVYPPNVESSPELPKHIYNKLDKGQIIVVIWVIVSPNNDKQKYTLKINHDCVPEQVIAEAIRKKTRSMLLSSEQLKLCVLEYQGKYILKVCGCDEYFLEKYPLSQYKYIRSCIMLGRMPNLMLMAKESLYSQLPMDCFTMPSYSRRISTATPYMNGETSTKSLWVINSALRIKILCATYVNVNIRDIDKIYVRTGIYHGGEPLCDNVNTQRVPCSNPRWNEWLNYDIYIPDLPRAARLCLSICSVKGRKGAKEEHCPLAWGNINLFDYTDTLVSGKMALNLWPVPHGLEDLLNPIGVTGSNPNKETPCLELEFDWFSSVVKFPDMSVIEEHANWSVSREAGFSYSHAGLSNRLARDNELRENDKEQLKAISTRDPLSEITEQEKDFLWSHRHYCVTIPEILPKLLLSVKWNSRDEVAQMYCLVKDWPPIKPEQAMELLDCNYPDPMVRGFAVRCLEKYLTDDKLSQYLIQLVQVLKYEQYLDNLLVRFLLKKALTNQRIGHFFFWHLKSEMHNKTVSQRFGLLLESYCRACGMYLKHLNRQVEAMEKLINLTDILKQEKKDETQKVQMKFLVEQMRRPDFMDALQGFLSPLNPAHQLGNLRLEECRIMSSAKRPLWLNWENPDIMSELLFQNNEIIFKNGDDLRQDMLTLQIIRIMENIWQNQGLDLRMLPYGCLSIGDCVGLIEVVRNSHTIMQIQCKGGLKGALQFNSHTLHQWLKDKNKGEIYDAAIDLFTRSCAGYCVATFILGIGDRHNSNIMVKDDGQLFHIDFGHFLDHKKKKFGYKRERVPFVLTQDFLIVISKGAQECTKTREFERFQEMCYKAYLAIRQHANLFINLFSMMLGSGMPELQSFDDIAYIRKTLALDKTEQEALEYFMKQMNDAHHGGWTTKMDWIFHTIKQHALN

The term inhibition denotes how much of the control response was suppressed. In the case of `NS(=O)(=O)c1ccccc1Cl`, the inhibition in assay [1] and in assay [2] was less than 25% in each case.

On to `COc1ccccc1C(=O)O`, for which the inhibition in assay [1] and in assay [2] was less than 25% throughout.

`CC1C(=O)CCCC1=O`: the inhibition in assay [1] and in assay [2] was less than 25% in each case.

For the compound `Nc1ccc2[nH]c(C(F)(F)F)nc2c1`, the inhibition in assay [1] and in assay [2] was less than 25% throughout.

As for `O=c1[nH]c(=O)c2nccnc2[nH]1`, the inhibition in assay [1] and in assay [2] was less than 25% each time.

As to `Cc1cc2ccccc2[nH]1`, the inhibition in assay [1] and in assay [2] was less than 25% each time.

`Nc1nc2ccccc2[nH]1`: the inhibition in assay [1] and in assay [2] was less than 25% throughout.

Take `CC(C)(C)OC(=O)N1CCC(N)CC1`: the inhibition in assay [1] and in assay [2] was less than 25% each time.

On to `Oc1cccnc1`, for which the inhibition in assay [1] and in assay [2] was less than 25% in each case.

Consider `OC1CCC(O)CC1` (configuration not stated), for which the inhibition in assay [1] and in assay [2] was less than 25% in each case.

For the compound `O=C(O)c1ccccc1O`, the inhibition in assay [1] and in assay [2] was less than 25% each time.

As a reminder, the IC50 is the point on the concentration scale where inhibition reaches its midpoint. Consider `Cc1c(N)cccc1N`, for which, in assay [2], the inhibition is 92%. Also, the IC50 in assay [3] amounted to 20 µM.

As to `Cc1cccc(N)n1`, the inhibition in assay [1] and in assay [2] was less than 25% each time.

As for `N#Cc1cccc(N)c1`, the inhibition in assay [1] and in assay [2] was less than 25% throughout.

For the compound `Nc1ccc2c(c1)CN=N2`, the inhibition in assay [1] and in assay [2] was less than 25% each time.

With `Cc1ccnc(N)c1[N+](=O)[O-]`, the inhibition in assay [1] and in assay [2] was less than 25% throughout.

In the case of `Cc1cc(C)nc(N)c1`, the inhibition in assay [1] and in assay [2] was less than 25% throughout.

In the case of `Oc1ccccc1O` [CATECHOL], in assay [2], the inhibition turned out to be 87%. The IC50 in assay [3] was 33 µM.

For `Nc1ccccc1CO`, the inhibition in assay [1] and in assay [2] was less than 25% each time.

For the compound `O=C(O)CCc1ccc(O)cc1`, the inhibition in assay [1] and in assay [2] was less than 25% throughout.

On to `O=c1[nH]cc(F)c(=O)[nH]1`, for which the inhibition in assay [1] and in assay [2] was less than 25% in each case.
